Compounds with a hit are over-represented: about 1.9% of the library has one in this group of screens.
Tb hexokinase – blocks Trypanosoma brucei hexokinase 1 activity; recombinant TbHK1, G6PDH-coupled NADH A340; inhibition, % at 10 µM; hit rate 0.11% among 220,000; AID 1430;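 active = inhibition of 50% or more in the single-dose primary screen; inactive = inhibition below 50%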
RanGTP-Impb inh – disruptors of Ran-importin-beta complex formation – biochemical, FRET, CFP-Ran, YFP-importin-beta, homogeneous, primary screen | AID 2216 | cell-free CFP-Ran/YFP-importin-beta FRET ratio | hit rate 1.1% among 300,000 | inhibition, % (test concentration not listed);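 active = more than half of the replicate wells show a fall in the fluorescence ratio signal beyond about 16%, limit read from the data, passing the limit was not always enough; inconclusive = exactly half of the replicate wells pass the set limit; inactive = fewer than half of replicates pass the limit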;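 also: 0% = DMSO wells and 100% = Ran loaded with GDP instead of GTP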
Runt-CBFb FRET – blocks binding of human RUNX1 Runt domain to CBFb. inhibition, % at 20 µM. hit rate 0.46% among 220,000. AID 1496. Cerulean-Runt/Venus-CBFb FRET ratio 530/480, 1 h;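 active = inhibition over about 50% at 20 µM in the single-dose screen, limit read from the data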;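 also: 0% = DMSO wells and 100% = excess unlabeled CBFb competitor control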
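Buffer or medium: Tris pH 7.5 buffer with BSA. Assay system: Cerulean-labeled Runt domain protein. Amount: each fluorescent fusion protein 100 nM. Read-out basis: loss of energy transfer signal. Incubation: 1 h compound exposure, room temperature. Probe or stimulus: Venus-CBFb binding partner, 100 nM. Detection: FRET, excitation 422 nm, emission at 530 and 480 nm.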
Hck Nef HTS – blocks Nef-activated human Hck kinase. P08631. Recombinant Hck-YEEI plus Nef, Z-Lyte FRET kinase assay. inhibition, % at 20 µM. hit rate 0.68% among 220,000. AID 463187;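 active = Hck-Nef kinase inhibition above about 50%, limit read from the data; inactive = inhibition below that limit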;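 also: 0% = DMSO with Hck plus Nef and 100% = Hck alone without Nef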
Target sequence (P08631 whole entry, looked up): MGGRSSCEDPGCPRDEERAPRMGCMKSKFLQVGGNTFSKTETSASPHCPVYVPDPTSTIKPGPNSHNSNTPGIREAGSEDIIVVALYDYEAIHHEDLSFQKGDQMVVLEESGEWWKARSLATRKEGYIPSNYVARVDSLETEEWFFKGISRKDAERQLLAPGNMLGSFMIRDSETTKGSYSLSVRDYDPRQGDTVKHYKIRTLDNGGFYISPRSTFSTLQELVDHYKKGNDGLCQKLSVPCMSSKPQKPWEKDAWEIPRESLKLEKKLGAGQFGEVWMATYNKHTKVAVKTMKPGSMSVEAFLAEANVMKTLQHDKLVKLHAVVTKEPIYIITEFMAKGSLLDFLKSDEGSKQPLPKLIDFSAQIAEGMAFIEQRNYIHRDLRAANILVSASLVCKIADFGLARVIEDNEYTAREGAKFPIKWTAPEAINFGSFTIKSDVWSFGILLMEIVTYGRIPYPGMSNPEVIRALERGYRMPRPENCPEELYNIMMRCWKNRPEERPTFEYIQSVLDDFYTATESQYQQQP
Runt-SMMHC FRET – inhibitors of human RUNX1 Runt domain binding to CBFb-SMMHC; inhibition, % at 20 µM; AID 1434; Q01196+Q13951; Cerulean-Runt/Venus-CBFb-SMMHC FRET ratio 530/480, 1 h; hit rate 0.74% among 220,000;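 active = mean inhibition across duplicate retests at 20 µM reaching about 50%, limit read from the data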;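 also: 0% = DMSO wells and 100% = wells with excess untagged CBFb-SMMHC; inhibitors lower the FRET ratio by blocking Runt binding to CBFb-SMMHC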
Runt-CBFb TRFRET – inhibitors of human RUNX1 Runt domain binding to CBFb. inhibition, % at 20 µM. shares compounds with Runt-CBFb FRET. hit rate 20% among 480. TR-FRET RUNX1 Runt domain-CBFb binding; in the data active = inhibition above about 40%
Starred values were filed as active, the others as inactive; ? = inconclusive; . = not tested or not shown.

SMILES	Tb hexokinase	RanGTP-Impb inh	Runt-CBFb FRET	Hck Nef HTS	Runt-SMMHC FRET	Runt-CBFb TRFRET
C/C=C(\C)C(=O)N1CC2(CC(c3cccc(NC(=O)CC(c4ccccc4)c4ccccc4)c3)=NO2)C[C@H]1C(N)=O (some centres undefined)	-16	4	3	25	-8	.
COc1cc(/C=C/c2ccc3cccc(OC)c3n2)c(OC(C)=O)c([N+](=O)[O-])c1	-16	-2	0	-2	-6	.
CNC(=S)N(Cc1cc2ccc(OC)cc2[nH]c1=O)CC1CCCO1 (centres undefined)	-18	7	63*	17	40	26
Cc1nn(-c2ccccc2)c2sc(C(=O)NNC(=O)COc3cccc4ccccc34)cc12	-7	3	-4	3	-3	.
CCNC(=O)/C(C#N)=C/c1c(N2CCN(c3ccc(OC)cc3)CC2)nc2c(C)cccn2c1=O	.	11	.	.	.	.
O=C1OC(c2ccccc2)=N/C1=C\C=C\c1ccccc1[N+](=O)[O-]	12	2	74*	4	67	32
Cc1ccc(CSc2ccc(-c3ccco3)nn2)cc1	-13	0	56*	2	51	36
COc1ccc(/C=N/NC(=O)COc2cc(C)cc(C)c2)cc1COC(C)=O	-4	-2	-7	0	3	.
COc1cc(C(=O)NCc2nnc(SCC(=O)Nc3nc4ccccc4s3)o2)cc(OC)c1OC	34	5	53*	-2	48	-2
Clc1ccc(CSc2ccc(-c3ccco3)nn2)cc1	-12	1	56*	19	56	52*
COc1ccc(C2CC(=O)N3CN(c4ccc(C)c(Cl)c4)CSC3=C2C#N)cc1 (centres undefined)	-9	?	88*	1	38	8
COc1ccc(C(=O)Oc2ccc3oc(=O)sc3c2)cc1	-4	1	65*	2	40	0
N=c1c(C(=O)NCc2ccc3c(c2)OCO3)cc2c(=O)n3ccccc3nc2n1CC1CCCO1 (centres undefined)	.	-13	.	.	.	.
CC(C)C(C)(C#N)NC(=O)CSc1nnc(-c2ccncc2)n1Cc1ccccc1 (centres undefined)	4	1	56*	0	32	2
CSc1nccc(NC(=O)c2cccc(Br)c2)n1	.	3	.	.	.	.
O=C(O)c1ccccc1SC1CC(=O)N(c2cccc3ccccc23)C1=O (centres undefined)	-4	.	53*	23	20	47*
CCCC(=O)N(c1ccc2oc(=O)sc2c1)S(=O)(=O)c1cccs1	2	.	63*	3	32	10
O=C(O)CCCNC(=O)Cc1ccccc1	-1	0	0	4	-1	.
N#C/C(=C\c1ccccc1O)C(=O)Nc1ccccn1	.	-1	.	.	.	.
CCc1ccc(CN(C)C(=O)c2cc(COc3ccc(OC)cc3Cl)on2)nc1	.	1	.	.	.	.
CCc1ccccc1N1CSC2=C(C#N)C(c3ccccc3F)CC(=O)N2C1 (centres undefined)	-9	?	60*	3	92*	0
CC(=O)N1CC2(C)CN(C(C)=O)CC(C)(C1)C2	-2	-4	2	7	3	.
O=C(NCc1ccco1)c1cccnc1-c1nc2ccccc2s1	-9	4	50*	0	31	40*
C/C(=N/NC(=O)c1nnn(-c2nonc2N)c1COc1ccccc1)c1ccccc1	.	1	.	.	.	.
O=C1c2ccccc2-c2c1cccc2C(=O)N(CCO)CCO	-4	-3	75*	-1	-1	-26
SMILES	Tb hexokinase	RanGTP-Impb inh	Runt-CBFb FRET	Hck Nef HTS	Runt-SMMHC FRET	Runt-CBFb TRFRET
COc1ccc(S(=O)(=O)N(C(=O)C(C)C)c2ccc3oc(=O)sc3c2)cc1	0	0	53*	2	56*	4
COc1cc(C=C2C(=O)c3ccccc3C2=O)cc(OC)c1OC	10	-2	-6	22	-4	.
CCCc1cc(=O)n2[nH]c(C(F)(F)F)nc2n1	-5	?	1	14	2	.
NC(=O)c1cc(N=Nc2c(N)[nH]n(-c3c(Cl)cc(Cl)cc3Cl)c2=O)ccc1Cl	-1	1	5	22	-3	.
CCCCN1C2=C(C(=O)CC(C)(C)C2)C(c2ccccc2)C2=C1c1ccccc1C2=O (centres undefined)	-1	5	-3	2	-9	.
COc1ccc(CCn2c(=N)c(C(=O)N3CCN(C)CC3)cc3c(=O)n4ccccc4nc32)cc1	-13	6	65*	7	124*	30
COCCN(CCOC)S(=O)(=O)c1ccc(C(=O)Nc2c(C)n(C)n(-c3ccccc3)c2=O)cc1	-6	-2	0	18	0	.
